Drawing on ChEMBL document CHEMBL4373663, “New N-phenyl-4,5-dibromopyrrolamides as DNA gyrase B inhibitors” (Medchemcomm, 2019), this text covers inhibition, IC50 and Activity for ten molecules.

pIC50: −log10 of the molar value. Active and inactive are the calls of the source. The calls are words filed in the database; no cut-off is given here.

One assay relates to Enterococcus faecalis. In words: Antibacterial activity against Enterococcus faecalis ATCC 29212 assessed as reduction in bacterial growth at 50 uM incubated for 24 hrs by broth microdilution assay relative to control. The class given is functional. The procedure, abridged: (§1)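 Clinical control strains kept on cation-adjusted Mueller Hinton agar slants. Before the assay, suspensions were grown in cation-adjusted Mueller Hinton broth at 37 °C for 16–20 h at 100 rpm. Broth microdilution in 96-well format followed CLSI guidelines. Each compound was tested at 50 μM, and the result was expressed as percentage inhibition of bacterial growth.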
(Dilution methods test growth across graded concentrations, often in twofold steps.)

Another assay relates to Staphylococcus aureus. The assay can be described thus: Antibacterial activity against Staphylococcus aureus ATCC 25923 assessed as bacterial growth at 50 uM incubated for 24 hrs by broth microdilution assay. Type of assay: functional, organism-based. The procedure, abridged:
as §1

Assay [1] concerns the target DNA gyrase (Escherichia coli, UniProt P0AES4+P0AES6). In words: Inhibition of Escherichia coli DNA gyrase using relaxed pNO1 plasmid DNA as substrate incubated for 30 mins by fluorescence assay. The class given is protein-complex assay.
The subject of assay [2] is Escherichia coli. The assay can be described thus: Antibacterial activity against Escherichia coli ATCC 25922 assessed as reduction in bacterial growth at 50 uM incubated for 24 hrs by broth microdilution assay relative to control. The class given is functional. The procedure, abridged:
as §1

In the next assay the test system is Pseudomonas aeruginosa. In words: Antibacterial activity against Pseudomonas aeruginosa ATCC 27853 assessed as bacterial growth at 50 uM incubated for 24 hrs by broth microdilution assay. Type of assay: functional, organism-based. The procedure, abridged: as §1
For assay [3], the target named is DNA gyrase (Escherichia coli) (UniProt P0AES6+P0AES4). In words: Inhibition of Escherichia coli DNA gyrase using relaxed pNO1 plasmid DNA as substrate assessed as enzyme residual activity at 10 uM incubated for 30 mins by fluorescence assay relative to control. The class given is protein-complex assay.
The nature of assay [4]: Inhibition of Escherichia coli DNA topoisomerase 4 using supercoiled pNO1 plasmid DNA as substrate incubated for 30 mins by fluorescence assay.
For assay [5], the target named is DNA gyrase (Staphylococcus aureus, UniProt P0A0K8+P20831). In words: Inhibition of Staphylococcus aureus DNA gyrase using relaxed pNO1 plasmid DNA as substrate incubated for 30 mins by fluorescence assay. The class given is protein-complex assay.
A further assay concerns the target Topoisomerase IV (Staphylococcus aureus, UniProt P0C1S7+P0C1U9). The assay can be described thus: Inhibition of Staphylococcus aureus DNA topoisomerase 4 using supercoiled pNO1 plasmid DNA as substrate incubated for 30 mins by fluorescence assay. Type of assay: protein-complex assay.
Assay [6] relates to Escherichia coli. The assay can be described thus: Inhibition of Escherichia coli DNA topoisomerase 4 using supercoiled pNO1 plasmid DNA as substrate assessed as enzyme residual activity at 10 uM incubated for 30 mins by fluorescence assay relative to control.
Assay [7] deals with Topoisomerase IV (Staphylococcus aureus) (UniProt P0C1U9+P0C1S7). In words: Inhibition of Staphylococcus aureus DNA topoisomerase 4 using supercoiled pNO1 plasmid DNA as substrate assessed as enzyme residual activity at 10 uM incubated for 30 mins by fluorescence assay relative to control. Type of assay: protein-complex assay.
Assay [8] concerns the target DNA gyrase (Staphylococcus aureus) (UniProt P0A0K8+P20831). The assay can be described thus: Inhibition of Staphylococcus aureus DNA gyrase using relaxed pNO1 plasmid DNA as substrate assessed as enzyme residual activity at 10 uM incubated for 30 mins by fluorescence assay relative to control. The class given is protein-complex assay.

Sequence of DNA gyrase (Staphylococcus aureus, UniProt P0A0K8+P20831) (P0A0K8 whole entry): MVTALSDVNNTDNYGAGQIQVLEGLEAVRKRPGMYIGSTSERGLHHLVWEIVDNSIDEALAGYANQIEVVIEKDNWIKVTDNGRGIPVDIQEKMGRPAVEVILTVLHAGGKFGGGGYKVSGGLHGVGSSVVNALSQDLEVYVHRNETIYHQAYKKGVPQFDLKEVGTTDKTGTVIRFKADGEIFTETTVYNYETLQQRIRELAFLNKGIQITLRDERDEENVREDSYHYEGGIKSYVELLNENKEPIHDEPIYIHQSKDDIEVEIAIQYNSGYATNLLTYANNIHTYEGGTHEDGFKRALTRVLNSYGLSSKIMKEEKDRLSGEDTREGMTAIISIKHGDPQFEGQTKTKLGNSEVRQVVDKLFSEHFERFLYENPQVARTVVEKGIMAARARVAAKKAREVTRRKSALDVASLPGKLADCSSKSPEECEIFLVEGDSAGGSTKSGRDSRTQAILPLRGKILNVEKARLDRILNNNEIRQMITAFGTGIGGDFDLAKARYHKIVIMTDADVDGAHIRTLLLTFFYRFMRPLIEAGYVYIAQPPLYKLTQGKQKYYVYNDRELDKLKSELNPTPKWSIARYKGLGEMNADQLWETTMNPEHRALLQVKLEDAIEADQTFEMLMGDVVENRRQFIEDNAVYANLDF
Sequence of DNA gyrase (Staphylococcus aureus, UniProt P0A0K8+P20831) (P20831 whole entry): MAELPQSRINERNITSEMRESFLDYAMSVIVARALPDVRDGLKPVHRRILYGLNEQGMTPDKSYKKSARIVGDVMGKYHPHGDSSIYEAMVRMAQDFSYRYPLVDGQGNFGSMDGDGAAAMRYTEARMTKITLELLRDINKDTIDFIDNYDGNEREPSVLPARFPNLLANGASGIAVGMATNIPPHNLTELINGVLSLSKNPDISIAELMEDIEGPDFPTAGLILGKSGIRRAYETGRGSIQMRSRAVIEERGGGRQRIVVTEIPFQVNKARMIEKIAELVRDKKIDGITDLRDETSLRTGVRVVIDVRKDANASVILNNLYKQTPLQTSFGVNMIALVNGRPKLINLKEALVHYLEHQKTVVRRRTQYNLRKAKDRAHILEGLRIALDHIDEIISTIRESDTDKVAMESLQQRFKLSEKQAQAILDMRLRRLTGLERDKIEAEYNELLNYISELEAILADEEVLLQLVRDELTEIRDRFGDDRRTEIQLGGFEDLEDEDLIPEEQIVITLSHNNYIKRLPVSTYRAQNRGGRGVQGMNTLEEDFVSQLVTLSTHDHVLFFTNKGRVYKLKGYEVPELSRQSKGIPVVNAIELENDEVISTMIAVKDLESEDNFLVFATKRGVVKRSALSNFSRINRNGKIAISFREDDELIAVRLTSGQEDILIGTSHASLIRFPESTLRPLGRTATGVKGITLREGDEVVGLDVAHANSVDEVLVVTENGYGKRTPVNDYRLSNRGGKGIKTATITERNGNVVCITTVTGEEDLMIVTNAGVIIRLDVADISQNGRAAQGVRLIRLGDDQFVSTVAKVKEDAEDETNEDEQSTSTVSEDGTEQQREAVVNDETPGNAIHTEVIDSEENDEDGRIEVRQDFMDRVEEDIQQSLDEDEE
Sequence of DNA gyrase (Staphylococcus aureus) (P0A0K8 2-644 limits assumed): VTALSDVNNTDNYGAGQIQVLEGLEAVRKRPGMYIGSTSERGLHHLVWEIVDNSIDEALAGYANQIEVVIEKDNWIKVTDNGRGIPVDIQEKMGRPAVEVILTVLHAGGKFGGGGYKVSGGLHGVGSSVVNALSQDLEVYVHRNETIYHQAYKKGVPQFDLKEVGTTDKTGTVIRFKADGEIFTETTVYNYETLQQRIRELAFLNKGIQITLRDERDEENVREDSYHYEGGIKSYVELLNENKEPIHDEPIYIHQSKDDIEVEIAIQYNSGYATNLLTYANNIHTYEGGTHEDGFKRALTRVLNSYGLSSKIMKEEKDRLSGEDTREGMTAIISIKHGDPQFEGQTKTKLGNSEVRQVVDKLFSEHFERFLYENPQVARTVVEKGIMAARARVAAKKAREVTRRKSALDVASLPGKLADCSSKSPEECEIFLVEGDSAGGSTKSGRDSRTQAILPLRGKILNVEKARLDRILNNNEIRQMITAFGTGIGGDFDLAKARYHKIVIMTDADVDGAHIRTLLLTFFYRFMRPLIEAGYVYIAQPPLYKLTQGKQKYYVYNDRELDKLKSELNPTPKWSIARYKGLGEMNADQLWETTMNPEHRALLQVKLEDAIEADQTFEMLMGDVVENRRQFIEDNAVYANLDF
Sequence of DNA gyrase (Staphylococcus aureus) (P20831 whole entry partner): as the sequence (P20831 whole entry) above
Sequence of Topoisomerase IV (P0C1U9 whole entry): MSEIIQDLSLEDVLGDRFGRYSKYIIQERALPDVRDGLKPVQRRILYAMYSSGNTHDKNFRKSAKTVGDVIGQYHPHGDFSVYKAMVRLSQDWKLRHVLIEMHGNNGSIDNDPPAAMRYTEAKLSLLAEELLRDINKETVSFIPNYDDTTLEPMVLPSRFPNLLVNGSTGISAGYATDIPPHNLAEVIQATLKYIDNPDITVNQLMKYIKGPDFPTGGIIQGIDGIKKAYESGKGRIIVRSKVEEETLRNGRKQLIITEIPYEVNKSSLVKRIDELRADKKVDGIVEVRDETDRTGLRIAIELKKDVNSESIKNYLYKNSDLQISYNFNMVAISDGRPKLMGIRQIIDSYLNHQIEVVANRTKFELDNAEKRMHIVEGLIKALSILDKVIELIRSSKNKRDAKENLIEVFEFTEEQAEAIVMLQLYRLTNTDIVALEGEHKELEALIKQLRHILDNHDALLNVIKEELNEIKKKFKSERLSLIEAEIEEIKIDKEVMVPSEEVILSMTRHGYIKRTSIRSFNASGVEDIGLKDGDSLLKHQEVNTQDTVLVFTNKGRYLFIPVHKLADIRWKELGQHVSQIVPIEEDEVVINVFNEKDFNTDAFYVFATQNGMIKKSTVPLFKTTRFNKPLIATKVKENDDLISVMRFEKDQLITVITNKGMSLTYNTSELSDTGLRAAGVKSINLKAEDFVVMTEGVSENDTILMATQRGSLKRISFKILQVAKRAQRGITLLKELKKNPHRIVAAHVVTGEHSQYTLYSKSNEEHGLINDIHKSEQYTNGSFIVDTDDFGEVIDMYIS
Sequence of Topoisomerase IV (P0C1S7 whole entry): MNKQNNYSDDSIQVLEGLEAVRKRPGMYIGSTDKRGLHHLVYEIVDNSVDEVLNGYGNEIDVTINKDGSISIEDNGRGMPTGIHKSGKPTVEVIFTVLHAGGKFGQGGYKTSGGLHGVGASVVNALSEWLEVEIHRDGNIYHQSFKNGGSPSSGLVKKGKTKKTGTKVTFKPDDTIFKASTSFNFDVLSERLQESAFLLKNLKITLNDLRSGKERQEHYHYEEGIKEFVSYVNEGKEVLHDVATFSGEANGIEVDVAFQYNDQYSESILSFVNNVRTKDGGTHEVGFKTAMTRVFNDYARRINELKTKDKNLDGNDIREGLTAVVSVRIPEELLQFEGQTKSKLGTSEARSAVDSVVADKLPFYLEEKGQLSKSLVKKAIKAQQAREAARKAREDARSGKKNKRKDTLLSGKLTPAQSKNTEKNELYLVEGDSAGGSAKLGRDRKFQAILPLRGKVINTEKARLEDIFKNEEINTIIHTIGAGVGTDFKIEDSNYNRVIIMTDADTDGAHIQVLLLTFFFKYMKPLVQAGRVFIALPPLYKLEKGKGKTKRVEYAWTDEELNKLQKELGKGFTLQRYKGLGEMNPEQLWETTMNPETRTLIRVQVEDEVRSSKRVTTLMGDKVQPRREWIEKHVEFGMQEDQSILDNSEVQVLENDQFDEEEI

Turning to `O=C(Nc1ccc(OCc2n[nH]c(=O)o2)cc1)c1cc(Br)c(Br)[nH]1`, the inhibition result in the assay on Enterococcus faecalis, in the assay with Staphylococcus aureus, with Escherichia coli [2] and with Pseudomonas aeruginosa was “inactive” in each case. In addition, the pIC50 against DNA gyrase [1] was 5.07.
As to `NNC(=O)COc1ccc(NC(=O)c2cc(Br)c(Br)[nH]2)cc1`, the Activity in assay [3] was determined as 100%.
`NNC(=O)COc1ccc(NC(=O)c2cc(Br)c(Br)[nH]2)c(OCc2ccccc2)c1`: the Activity in assay [3] was 100%.
As to `O=C(Nc1ccc(OCc2n[nH]c(=O)o2)cc1OCc1ccccc1)c1cc(Br)c(Br)[nH]1`, the inhibition result in the assay with Enterococcus faecalis, in the assay with Staphylococcus aureus, in the assay with Escherichia coli [2] and in the assay on Pseudomonas aeruginosa was “inactive” in each case. The Activity in assay [3] was found to be 85%.
As for `COC(=O)COc1ccc(NC(=O)c2cc(Br)c(Br)[nH]2)c(OCc2ccccc2)c1`, the Activity in assay [3] was 100%.
Turning to `Cc1nc(-c2cc(NC(=O)CC(=O)O)ccc2NC(=O)c2cc(Br)c(Br)[nH]2)no1`, the inhibition result with Enterococcus faecalis, in the assay with Staphylococcus aureus, in the assay with Escherichia coli [2] and in the assay with Pseudomonas aeruginosa was “inactive” throughout. For the same molecule, the pIC50 is 4.96 in assay [4], 5.85 at DNA gyrase [5], 4.85 against Topoisomerase IV and 7.70 at DNA gyrase [1].
As for `Cc1nc(-c2cc(NC(=O)Cc3n[nH]c(=O)o3)ccc2NC(=O)c2cc(Br)c(Br)[nH]2)no1`, the inhibition entry in the assay with Enterococcus faecalis, in the assay with Staphylococcus aureus, in the assay with Escherichia coli [2] and in the assay with Pseudomonas aeruginosa was “inactive” throughout. In addition, the Activity in the assay on Escherichia coli [6] was found to be 91%; in assay [7], 60%. Moreover, the pIC50 was 4.96 against DNA gyrase [5] and 7.35 against DNA gyrase [1].
Turning to `Cc1nc(-c2cc(NC(=O)CC(=O)NN)ccc2NC(=O)c2cc(Br)c(Br)[nH]2)no1`, the inhibition entry in the assay with Enterococcus faecalis, in the assay on Staphylococcus aureus and in the assay on Pseudomonas aeruginosa was “inactive” each time. Further, the Activity with Escherichia coli [6] amounted to 88%; in assay [7], 98%; in assay [8] it was 80%. Besides, the pIC50 against DNA gyrase [1] was 6.85. The inhibition at 50 µM in the assay on Escherichia coli [2] (ATCC 25922, 24 h) was determined as 16%.
In the case of `COC(=O)CC(=O)Nc1ccc(NC(=O)c2cc(Br)c(Br)[nH]2)c(-c2noc(C)n2)c1`, the inhibition entry in the assay with Enterococcus faecalis, in the assay on Staphylococcus aureus, in the assay with Escherichia coli [2] and with Pseudomonas aeruginosa was “inactive” throughout. Moreover, the results for the Activity (in the assay on Escherichia coli [6]; in assay [7]) were 72% and 100%, respectively. Also, the pIC50 is 4.20 on DNA gyrase [5] and 7.07 against DNA gyrase [1].
Consider `O=C(O)COc1ccc(NC(=O)c2cc(Br)c(Br)[nH]2)c(OCc2ccccc2)c1`, for which, in the assay with Enterococcus faecalis (ATCC 29212, 24 h), the inhibition at 50 µM came out at 25%. The Activity in the assay with Escherichia coli [6] is 84%; in [7], 92%; in assay [8], 87%. Besides, the inhibition entry in the assay with Staphylococcus aureus, in the assay on Escherichia coli [2] and in the assay on Pseudomonas aeruginosa was “inactive” throughout. At DNA gyrase [1], this molecule gave a pIC50 of 6.07.

Broadly, the inhibition is the relative decrease from the control value, in per cent. In general, pIC50 refers to the negative decadic logarithm of the IC50, by convention in mol/L. A higher pIC50 goes with a low IC50.
